The values below come from article PMC4530033 (Journal of immunology (Baltimore, Md. : 1950), 2015).

SMILES strings stand for the structures.

For one data set, the system named is SW620 and SW480 cells. Briefly: ChIP analysis of the FAS promoter region. The format is cell-based, human. Particulars: 2 days. Put shortly: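 Cells (SW620 given 50 nM test compound for H3K9me3 and RNA Pol II; SW480 and SW620 for H3K9ac) treated 2 days. ChIP followed the kit manufacturer's protocol with anti-H3K9me3, anti-H3K9ac or anti-RNA Pol II, and IgG as the negative control. The FAS promoter ChIP 1 region was read by semi-quantitative PCR and by real-time PCR, against 2 ng genomic DNA set at 1.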

Data set [1] has as its system metastatic human CRC cells. Put plainly: Cell growth / viability. The class given is cell-based.
The test system of data set [2] is LS411N-5FU-R and SW620-5FU-R cells. Put plainly: Fas expression. The class given is cell-based, human. Particulars: 20 nM, 2 days. A digest of the protocol: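 Cells were cultured with or without 20 nM test compound for 2 days. Surface Fas was measured by flow cytometry with a Fas-specific mAb against an IgG isotype control, quantified as MFI (mean, SD). Fas mRNA in SW620-5FU-R was measured by real-time RT-PCR.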

For data set [3] the test system is unchanged. Briefly: Sensitization to FasL-induced apoptosis. The class given is cell-based, human. Particulars: sublethal doses plus FasL, 24h.
For data set [4], the system named is SW620-5FU-R and LS411N-5FU-R cells. Put plainly: Cell surface DR4 and DR5 expression by flow cytometry. The format is cell-based, human. To be noted: 2 days. A digest of the protocol:
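Cells were plated at 1×10^5 per well and exposed to 0, 20 or 50 nM test compound. They were then stained with anti-DR4 (TRAIL-R1) or anti-DR5 (TRAIL-R2) antibodies and analysed by flow cytometry.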
For orientation: Flow cytometry measures light scatter and fluorescence of single cells or particles in a stream.

For data set [5], the system named is LS411N and SW620 cells. Briefly: Global H3K9 methylation by Western blot of histone acidic extracts. The format is cell-based, human. Particulars: 2 days. Put shortly:
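Cells were exposed to test compound at several concentrations for 2 days. Lysis buffer was 20 mM Tris-HCl pH 8, 150 mM NaCl, 5 mM EDTA, 0.5% NP-40 with protease inhibitors, for 30 min. After centrifugation the pellet went into 0.1M HCl on ice for 30 min. The acid extract was neutralised with Tris-HCl pH 9.0, blotted for H3K9me2/H3K9me3, and reprobed for total H3 as normaliser.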

Data set [6] has as its system LS411N-5FU-R and SW620-5FU-R cells. Briefly: Sensitization to Drozitumab-induced apoptosis. The class given is cell-based, human. To be noted: verticillin A 20 nM, Drozitumab 500 ng/ml, 24h. Put shortly: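 Cells were given test compound (20 nM), drozitumab (500 ng/ml) or both for 24 h. Floating and adherent cells were pooled and stained with Annexin V and PI, then read by flow cytometry. % apoptotic death = % Annexin V⁺PI⁺ of treated minus untreated control (mean, SD).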

For a further data set, the target named is DNMT3b (Homo sapiens, UniProt Q9UBC3). Put plainly: DNMT enzymatic activity in vitro. The format is biochemical. Particulars: recombinant DNMT3b; 10-dose, 3-fold serial dilutions starting at 10 μM. A digest of the protocol: (§1)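 Recombinant human enzyme with ³H-S-adenosylmethionine as substrate. Test compound was run at 10 doses, 3-fold serial dilution from 10 μM. […] Activity was plotted against concentration and IC50 fitted by curve regression. Three independent assays used three compound lots.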

The target in a further data set is DNMT1 (Homo sapiens, UniProt P26358). Put plainly: DNMT enzymatic activity in vitro. Particulars: recombinant DNMT1; 10-dose, 3-fold serial dilutions starting at 10 μM. The class given is biochemical. A digest of the protocol:
as §1

Data set [7] is described as follows: Mouse serum liver enzyme profiles. The class given is in vivo. Particulars: at the efficacious dose (1 mg/kg i.v.); preliminary assays.
A further data set addresses DNMT3a (Homo sapiens, UniProt Q9Y6K1). Briefly: DNMT enzymatic activity in vitro. The class given is biochemical. To be noted: recombinant DNMT3a; 10-dose, 3-fold serial dilutions starting at 10 μM. Put shortly:
as §1

The test system of data set [8] is LS411N and SW620 cells. Put plainly: BNIP3 promoter DNA methylation by methylation specific-PCR. To be noted: 3 days. The format is cell-based, human. A digest of the protocol: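 Cells were exposed to test compound at several concentrations for 3 days. Methylation status of the BNIP3 promoter CpG island was then assessed by methylation-specific PCR, with separate primers for the unmethylated and methylated forms.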

Chain of DNMT1 (P26358 whole entry, species assumed): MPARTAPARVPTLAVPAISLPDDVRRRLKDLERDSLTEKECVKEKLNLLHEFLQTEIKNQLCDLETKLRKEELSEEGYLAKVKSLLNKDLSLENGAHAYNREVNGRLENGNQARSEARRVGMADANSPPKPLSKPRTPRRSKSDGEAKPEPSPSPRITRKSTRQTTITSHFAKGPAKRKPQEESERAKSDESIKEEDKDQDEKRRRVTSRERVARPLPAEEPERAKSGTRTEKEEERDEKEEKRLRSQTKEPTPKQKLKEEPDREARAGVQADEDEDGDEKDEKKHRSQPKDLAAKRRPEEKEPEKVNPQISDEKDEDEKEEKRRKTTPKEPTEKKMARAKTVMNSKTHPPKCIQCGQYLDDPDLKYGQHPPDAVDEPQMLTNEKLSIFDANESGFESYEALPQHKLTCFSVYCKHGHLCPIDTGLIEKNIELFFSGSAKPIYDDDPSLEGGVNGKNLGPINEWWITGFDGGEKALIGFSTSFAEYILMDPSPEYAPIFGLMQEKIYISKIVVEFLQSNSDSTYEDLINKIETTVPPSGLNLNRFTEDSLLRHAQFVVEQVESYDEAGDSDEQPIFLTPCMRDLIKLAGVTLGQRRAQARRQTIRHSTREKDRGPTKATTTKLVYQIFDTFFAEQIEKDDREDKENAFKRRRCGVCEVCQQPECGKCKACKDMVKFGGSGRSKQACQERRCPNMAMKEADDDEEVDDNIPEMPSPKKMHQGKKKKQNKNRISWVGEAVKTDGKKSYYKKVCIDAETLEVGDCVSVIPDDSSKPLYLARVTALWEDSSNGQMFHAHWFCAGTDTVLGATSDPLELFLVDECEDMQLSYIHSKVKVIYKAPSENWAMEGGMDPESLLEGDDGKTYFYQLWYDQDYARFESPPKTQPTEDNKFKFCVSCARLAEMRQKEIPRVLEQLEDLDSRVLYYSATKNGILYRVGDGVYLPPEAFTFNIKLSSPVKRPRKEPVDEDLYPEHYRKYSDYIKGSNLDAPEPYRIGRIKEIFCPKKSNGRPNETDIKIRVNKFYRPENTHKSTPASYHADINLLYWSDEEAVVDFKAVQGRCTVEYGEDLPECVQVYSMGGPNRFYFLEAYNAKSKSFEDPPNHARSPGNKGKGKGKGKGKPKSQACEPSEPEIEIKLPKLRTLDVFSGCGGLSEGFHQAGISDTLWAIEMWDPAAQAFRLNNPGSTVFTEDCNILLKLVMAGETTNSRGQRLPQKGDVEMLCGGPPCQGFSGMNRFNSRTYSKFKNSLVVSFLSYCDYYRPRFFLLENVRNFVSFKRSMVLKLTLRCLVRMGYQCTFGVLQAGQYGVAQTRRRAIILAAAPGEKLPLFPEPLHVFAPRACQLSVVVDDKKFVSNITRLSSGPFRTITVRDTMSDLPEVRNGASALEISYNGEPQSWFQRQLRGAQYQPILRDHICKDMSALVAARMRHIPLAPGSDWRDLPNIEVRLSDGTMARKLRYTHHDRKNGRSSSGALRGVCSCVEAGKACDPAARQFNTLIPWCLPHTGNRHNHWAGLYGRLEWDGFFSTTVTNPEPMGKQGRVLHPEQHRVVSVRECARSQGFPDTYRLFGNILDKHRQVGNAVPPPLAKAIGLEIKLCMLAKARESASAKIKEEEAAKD
Chain of DNMT3a (Q9Y6K1 whole entry, looked up, species assumed): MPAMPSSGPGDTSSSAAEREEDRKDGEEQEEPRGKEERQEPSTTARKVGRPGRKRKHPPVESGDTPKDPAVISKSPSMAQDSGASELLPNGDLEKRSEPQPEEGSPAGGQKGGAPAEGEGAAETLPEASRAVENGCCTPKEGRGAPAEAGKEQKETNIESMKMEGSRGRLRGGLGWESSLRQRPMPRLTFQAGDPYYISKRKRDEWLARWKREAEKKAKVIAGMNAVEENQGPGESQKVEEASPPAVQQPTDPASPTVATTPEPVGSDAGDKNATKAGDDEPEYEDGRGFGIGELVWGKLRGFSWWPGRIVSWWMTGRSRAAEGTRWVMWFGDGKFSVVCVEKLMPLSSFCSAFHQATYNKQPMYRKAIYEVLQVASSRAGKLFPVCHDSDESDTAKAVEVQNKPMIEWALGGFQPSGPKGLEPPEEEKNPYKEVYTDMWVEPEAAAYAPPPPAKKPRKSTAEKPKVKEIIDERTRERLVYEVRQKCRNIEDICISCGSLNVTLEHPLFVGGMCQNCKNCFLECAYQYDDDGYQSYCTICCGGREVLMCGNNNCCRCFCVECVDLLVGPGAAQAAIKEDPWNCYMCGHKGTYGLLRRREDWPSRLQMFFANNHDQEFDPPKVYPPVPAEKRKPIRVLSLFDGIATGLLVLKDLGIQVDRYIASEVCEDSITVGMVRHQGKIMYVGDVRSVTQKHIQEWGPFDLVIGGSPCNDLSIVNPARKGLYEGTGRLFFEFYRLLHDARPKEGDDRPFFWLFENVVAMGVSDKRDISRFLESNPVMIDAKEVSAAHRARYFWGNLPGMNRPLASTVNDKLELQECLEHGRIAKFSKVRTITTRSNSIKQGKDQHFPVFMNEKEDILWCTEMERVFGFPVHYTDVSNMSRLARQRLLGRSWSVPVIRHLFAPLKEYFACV

As to `CN1C(=O)[C@]23SS[C@@]1(C)C(=O)N2[C@H]1Nc2ccccc2[C@@]1([C@@]12c4ccccc4N[C@@H]1N1C(=O)[C@@]4(C)SS[C@]1(C(=O)N4C)[C@H]2O)[C@@H]3O` [Verticillin A, verticillin A], the “H3K9ac level in the FAS promoter region” value in the data set on SW620 and SW480 cells (SW480 cells) is given as “dramatically increased”. Also, in the data set on SW620 and SW480 cells (SW620 cells, 50 nM), the “H3K9me3 level in the FAS promoter region” value is listed as “decreased” and the “RNA Pol II level in the FAS promoter region” value is “did not identify an increase”. Also, in the data set on SW620 and SW480 cells (SW620 cells, increase), the “H3K9ac level in the FAS promoter region” value is on record as “at a low degree”. Besides, the “sensitivity of 5-FU-resistant human CRC cells to verticillin A” value in [1] (5-FU-resistant cells versus parent cell lines (Fig. S2B)) is reported as “as sensitive to verticillin A as the parent cell lines”. In addition, in [1] (relatively high dose), the “dose effective in suppression of metastatic human CRC cell growth” value amounted to 100 nM. Besides, the “cell surface Fas receptor level” value in data set [2] (LS411N-5FU-R and SW620-5FU-R cells, flow cytometry) is recorded as “significantly increased”. Besides, the “Fas mRNA level” value in [2] (SW620-5FU-R cells, real time RT-PCR) is listed as “significantly increased”. In addition, in data set [3], the “sensitization of tumor cells to FasL-induced apoptosis” value (from here on “sensitization of tumor cells”) was “significantly greater efficacy than either decitabine or vorinostat”. In addition, in data set [4], the DR4 expression result is on record as “did not alter” and the DR5 expression level result is recorded as “increased”. Moreover, in the data set on LS411N and SW620 cells [5], the “H3K9me2 and H3K9me3 levels” value was “diminished”. In [6], the “cell sensitivity to Drozitumab” value is on record as “significantly increased”. Also, at DNMT3b, the “effect on DNMT3b enzymatic activity” value was “no inhibitory effect”. For the same compound, the “effect on DNMT1 enzymatic activity” value at DNMT1 is recorded as “no inhibitory effect”. The liver toxicity entry in data set [7] is listed as “minimal liver toxicity”. The “effect on DNMT3a enzymatic activity” value on DNMT3a is recorded as “no inhibitory effect”. Further, in the data set with LS411N and SW620 cells [8], the “DNA demethylation of the BNIP3 promoter region” value was “did not result in DNA demethylation”.
In the case of `Nc1ncn([C@H]2C[C@H](O)[C@@H](CO)O2)c(=O)n1` [decitabine], in data set [3], the “sensitization of tumor cells” value is reported as “to a small degree”.
`O=C(CCCCCCC(=O)Nc1ccccc1)NO` [vorinostat]: the “sensitization of tumor cells” value in data set [3] is “to a small degree”.
